Test results: ChEMBL document CHEMBL1126640, “Inhibition studies of some serine and thiol proteinases by new leupeptin analogues” (J Med Chem, 1993); call rule not given here
Where a SMILES comes first, the peptide text is derived from it.

Experiments:
Cathepsin B [1] = target: T1, Cathepsin B (Bos taurus, UniProt P07688); test: Inhibition of cathepsin B with Cbz-L-lysine-p-nitrophenyl ester; Not significantly active
Method in brief: (§1)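 Bovine spleen cathepsin B stock (0.163 mg/mL) in 0.10 M sodium phosphate pH 6.0 with 0.10 mg/mL DTT. Diluted in 0.10 M phosphate pH 6.0, preincubated ± inhibitor 2.5 min at 30 °C. Started with Nα-Cbz-L-lysine p-nitrophenyl ester (0.0024 M stock); A405 change over 1 min. IC50 from % inhibition vs log[inhibitor], ≥4 concentrations in ≥3 repeats. NA means ≤25% activity loss at 100 µM or more.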

Plasma kallikrein [2] = target: T2, Plasma kallikrein (Homo sapiens, UniProt P03952); test: Inhibition of kallikrein with benzoyl-L-arginine ethyl ester as substrate
Plasminogen [3] = target: T3, Plasminogen (Bos taurus, UniProt P06868); test: Inhibition of plasmin with Val-L-Leu-L-lysine-p-nitroanilide as substrate
Method in brief: (§2)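 Bovine plasma plasmin (6.24 mg/mL stock) in 0.45 M Tris pH 8.0 with 0.011 M NaCl, preincubated ± inhibitor 2.5 min at 37 °C. Reaction started with D-Val-L-Leu-L-Lys p-nitroanilide (0.0031 M stock); A405 change over 1 min. IC50 read from % inhibition vs log[inhibitor], ≥4 concentrations, each ≥3 times. NA: ≥100 µM lowers activity ≤25%.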

Prothrombin [4] = target: T4, Prothrombin (Bos taurus, UniProt P00735); test: Inhibition of thrombin with benzoyl-Phe-Val-arginine- p-nitroanilide as substrate
Method in brief: (§3)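 Bovine plasma thrombin (19.7 NIH units/mL stock) in 0.01 M Tris pH 8.0, preincubated ± inhibitor 2.5 min at 37 °C. Benzoyl-Phe-Val-Arg p-nitroanilide (0.0005 M stock in 6.8% DMSO/buffer) initiated; A405 change over 1 min. Percent inhibition at ≥4 concentrations (≥3 repeats) plotted against log concentration for IC50.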

Serine protease 1 [5] = target: T5, Serine protease 1 (Bos taurus, UniProt P00760); test: Inhibition of trypsin with benzoyl-L-arginine ethyl ester as substrate; […]
T5 sequence (P00760 whole entry): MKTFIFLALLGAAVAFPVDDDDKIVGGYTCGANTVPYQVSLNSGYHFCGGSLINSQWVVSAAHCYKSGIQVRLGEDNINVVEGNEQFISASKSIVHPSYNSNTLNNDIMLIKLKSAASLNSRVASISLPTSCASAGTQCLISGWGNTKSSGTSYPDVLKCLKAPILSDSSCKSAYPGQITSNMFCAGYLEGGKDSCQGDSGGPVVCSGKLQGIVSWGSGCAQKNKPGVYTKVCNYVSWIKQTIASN

Cathepsin B [6] = target: T1, Cathepsin B; test: Inhibition of cathepsin B with Cbz-L-lysine-p-nitrophenyl ester as substrate; method in brief: as §1
Prothrombin [7] = target: T4, Prothrombin; test: Inhibition of thrombin with benzoyl-Phe-Val-arginine- p-nitroanilide as substrate; Not significantly active; method in brief: as §3
Plasma kallikrein [8] = target: T2, Plasma kallikrein; test: Inhibition of kallikrein with benzoyl-L-arginine ethyl ester as substrate; Not significantly active
Serine protease 1 [9] = target: T5, Serine protease 1; test: Inhibition of trypsin with benzoyl-L-arginine ethyl ester as substrate
Plasminogen [10] = target: T3, Plasminogen; test: Inhibition of plasmin with Val-L-Leu-L-lysine-p-nitroanilide; Not significantly active; method in brief: as §2

T2 sequence (P03952 20-390 limits assumed): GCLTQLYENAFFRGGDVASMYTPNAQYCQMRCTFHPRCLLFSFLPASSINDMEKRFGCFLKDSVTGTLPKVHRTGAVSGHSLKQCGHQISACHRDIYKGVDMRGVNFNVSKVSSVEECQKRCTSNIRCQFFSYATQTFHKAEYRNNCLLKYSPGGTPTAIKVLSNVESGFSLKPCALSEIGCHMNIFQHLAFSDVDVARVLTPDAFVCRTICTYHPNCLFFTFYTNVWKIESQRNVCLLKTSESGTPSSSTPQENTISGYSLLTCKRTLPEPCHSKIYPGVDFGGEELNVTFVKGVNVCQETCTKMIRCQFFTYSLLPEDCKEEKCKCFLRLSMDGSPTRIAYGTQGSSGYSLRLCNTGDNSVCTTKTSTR
T2 sequence (P03952 391-638 limits assumed): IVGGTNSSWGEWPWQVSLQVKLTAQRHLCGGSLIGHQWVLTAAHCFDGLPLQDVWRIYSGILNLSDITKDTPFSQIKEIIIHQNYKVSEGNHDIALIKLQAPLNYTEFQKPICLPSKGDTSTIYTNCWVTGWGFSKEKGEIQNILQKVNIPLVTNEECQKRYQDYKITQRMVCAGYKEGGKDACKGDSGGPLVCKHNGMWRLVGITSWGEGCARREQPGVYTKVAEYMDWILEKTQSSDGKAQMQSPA
T3 sequence (P06868 104-583 limits assumed): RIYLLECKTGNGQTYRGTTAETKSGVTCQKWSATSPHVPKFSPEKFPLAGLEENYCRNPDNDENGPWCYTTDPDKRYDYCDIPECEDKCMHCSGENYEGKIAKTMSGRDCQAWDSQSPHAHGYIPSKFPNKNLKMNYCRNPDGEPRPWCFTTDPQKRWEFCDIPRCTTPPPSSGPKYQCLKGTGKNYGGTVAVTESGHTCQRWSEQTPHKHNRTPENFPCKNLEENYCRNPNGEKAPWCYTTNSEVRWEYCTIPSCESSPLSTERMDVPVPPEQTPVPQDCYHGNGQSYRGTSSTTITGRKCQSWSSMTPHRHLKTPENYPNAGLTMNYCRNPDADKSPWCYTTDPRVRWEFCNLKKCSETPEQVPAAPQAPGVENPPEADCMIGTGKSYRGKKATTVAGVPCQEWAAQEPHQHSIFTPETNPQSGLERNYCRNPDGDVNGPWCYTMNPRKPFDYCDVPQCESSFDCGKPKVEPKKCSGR
T3 sequence (P06868 584-812 limits assumed): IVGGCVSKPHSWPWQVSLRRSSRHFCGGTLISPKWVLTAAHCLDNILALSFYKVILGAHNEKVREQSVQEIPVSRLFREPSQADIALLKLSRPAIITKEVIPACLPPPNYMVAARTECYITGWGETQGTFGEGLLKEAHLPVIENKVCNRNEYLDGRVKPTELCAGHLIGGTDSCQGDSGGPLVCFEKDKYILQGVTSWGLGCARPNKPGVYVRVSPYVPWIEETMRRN

**Q.** What does the source list for CC[C@H](C)[C@H](NC(C)=O)C(=O)N[C@@H](CC(C)C)C(=O)N[C@H](C=O)CCCN=C(N)N (Ac-Ile-Leu-Arg-aldehyde)?
**A.** IC50 (Cathepsin B [1]): Not Active; IC50 (Plasma kallikrein [2]): 54 µM; IC50 (Plasminogen [3]): 67 µM; IC50 (Prothrombin [4]): 94 µM; IC50 (Serine protease 1 [5]): Not Active

**Q.** Which IC50 (Cathepsin B [6]) does the source give for CC[C@H](C)[C@H](NC(C)=O)C(=O)N[C@@H](CC(C)C)C(=O)N[C@H](C=O)CCCCN (Ac-Ile-Leu-Lys-aldehyde) here?
**A.** 2 µM

**Q.** And the IC50 (Plasminogen [3])?
**A.** 17 µM

**Q.** And the IC50 (Prothrombin [7])?
**A.** Not Active

**Q.** And the IC50 (Plasma kallikrein [8])?
**A.** Not Active

**Q.** What about the IC50 (Serine protease 1 [5]) of the same compound?
**A.** Not Active

**Q.** For CC[C@H](C)[C@H](NC(=O)[C@H](CC(C)C)NC(C)=O)C(=O)N[C@H](C=O)CCCN=C(N)N (Ac-Leu-Ile-Arg-aldehyde), which IC50 (Cathepsin B [6]) is on record?
**A.** 0.15 µM

**Q.** And the IC50 (Plasma kallikrein [2])?
**A.** 35 µM

**Q.** And the IC50 (Plasminogen [3])?
**A.** 11 µM

**Q.** What about the IC50 (Prothrombin [4]) of the same compound?
**A.** 18 µM

**Q.** What about the IC50 (Serine protease 1 [9]) of the same compound?
**A.** 9.1 µM

**Q.** For CC(=O)N[C@@H](CC(C)C)C(=O)N[C@@H](CC(C)C)C(=O)N[C@H](C=O)CCCCN (Ac-Leu-Leu-Lys-aldehyde), which IC50 (Cathepsin B [6]) is on record?
**A.** 0.13 µM

**Q.** And the IC50 (Plasminogen [3])?
**A.** 18 µM

**Q.** And the IC50 (Prothrombin [7])?
**A.** Not Active

**Q.** And the IC50 (Plasma kallikrein [8])?
**A.** Not Active

**Q.** What about the IC50 (Serine protease 1 [5]) of the same compound?
**A.** Not Active

**Q.** CC(=O)N[C@@H](CC(C)C)C(=O)N[C@@H](Cc1ccccc1)C(=O)N[C@H](C=O)CCCN=C(N)N (Ac-Leu-Phe-Arg-aldehyde) was tested. Which IC50 (Cathepsin B [6]) did it give?
**A.** 1.1 µM

**Q.** What about the IC50 (Plasma kallikrein [2]) of the same compound?
**A.** 41 µM

**Q.** What about the IC50 (Plasminogen [3]) of the same compound?
**A.** 3.6 µM

**Q.** And the IC50 (Prothrombin [4])?
**A.** 8.2 µM

**Q.** And the IC50 (Serine protease 1 [5])?
**A.** Not Active

**Q.** With CC(=O)N[C@@H](CC(C)C)C(=O)N[C@@H](Cc1ccccc1)C(=O)N[C@H](C=O)CCCCN (Ac-Leu-Phe-Lys-aldehyde) as the compound, how does the IC50 (Cathepsin B [6]) read?
**A.** 0.1 µM

**Q.** And the IC50 (Plasminogen [10])?
**A.** Not Active

**Q.** And the IC50 (Prothrombin [7])?
**A.** Not Active

**Q.** And the IC50 (Plasma kallikrein [8])?
**A.** Not Active

**Q.** What about the IC50 (Serine protease 1 [5]) of the same compound?
**A.** Not Active

**Q.** CC(=O)N[C@@H](CC(C)C)C(=O)N[C@@H](Cc1ccc(O)cc1)C(=O)N[C@H](C=O)CCCN=C(N)N (Ac-Leu-Tyr-Arg-aldehyde) was tested. Which IC50 (Cathepsin B [6]) did it give?
**A.** 1.6 µM

**Q.** And the IC50 (Plasma kallikrein [2])?
**A.** 25 µM

**Q.** And the IC50 (Plasminogen [3])?
**A.** 5.6 µM

**Q.** What about the IC50 (Prothrombin [4]) of the same compound?
**A.** 66 µM

**Q.** And the IC50 (Serine protease 1 [5])?
**A.** Not Active

**Q.** With CC(=O)N[C@@H](CC(C)C)C(=O)N[C@H](C(=O)N[C@H](C=O)CCCN=C(N)N)C(C)C (Ac-Leu-Val-Arg-aldehyde) as the compound, how does the IC50 (Cathepsin B [6]) read?
**A.** 130 µM

**Q.** And the IC50 (Plasma kallikrein [2])?
**A.** 16 µM

**Q.** And the IC50 (Plasminogen [10])?
**A.** Not Active

**Q.** What about the IC50 (Prothrombin [7]) of the same compound?
**A.** Not Active

**Q.** What about the IC50 (Serine protease 1 [5]) of the same compound?
**A.** Not Active

**Q.** Which IC50 (Cathepsin B [6]) does the source give for CC(=O)N[C@@H](CC(C)C)C(=O)N[C@H](C(=O)N[C@H](C=O)CCCCN)C(C)C (Ac-Leu-Val-Lys-aldehyde) here?
**A.** 0.004 µM

**Q.** And the IC50 (Plasminogen [3])?
**A.** 13 µM

**Q.** What about the IC50 (Prothrombin [4]) of the same compound?
**A.** 140 µM

**Q.** What about the IC50 (Serine protease 1 [9]) of the same compound?
**A.** 45 µM

**Q.** And the IC50 (Plasma kallikrein [8])?
**A.** Not Active

**Q.** How did the IC50 (Cathepsin B [6]) turn out when CC(=O)N[C@@H](Cc1ccccc1)C(=O)N[C@@H](CC(C)C)C(=O)N[C@H](C=O)CCCN=C(N)N (Ac-Phe-Leu-Arg-aldehyde) was run?
**A.** 1.5 µM

**Q.** And the IC50 (Plasma kallikrein [2])?
**A.** 16 µM

**Q.** And the IC50 (Plasminogen [3])?
**A.** 7.7 µM

**Q.** What about the IC50 (Prothrombin [4]) of the same compound?
**A.** 71 µM

**Q.** And the IC50 (Serine protease 1 [9])?
**A.** 37 µM

**Q.** Which IC50 (Cathepsin B [6]) does the source give for CC(=O)N[C@@H](Cc1ccccc1)C(=O)N[C@@H](CC(C)C)C(=O)N[C@H](C=O)CCCCN (Ac-Phe-Leu-Lys-aldehyde) here?
**A.** 18 µM

**Q.** And the IC50 (Plasminogen [10])?
**A.** Not Active

**Q.** What about the IC50 (Prothrombin [7]) of the same compound?
**A.** Not Active

**Q.** What about the IC50 (Plasma kallikrein [8]) of the same compound?
**A.** Not Active

**Q.** What about the IC50 (Serine protease 1 [5]) of the same compound?
**A.** Not Active

**Q.** Which results are given for CC(=O)N[C@@H](Cc1ccccc1)C(=O)N[C@H](C(=O)N[C@H](C=O)CCCN=C(N)N)C(C)C (Ac-Phe-Val-Arg-aldehyde)?
**A.** IC50 (Cathepsin B [6]): 0.039 µM; IC50 (Plasma kallikrein [2]): 28 µM; IC50 (Plasminogen [3]): 2.2 µM; IC50 (Prothrombin [4]): 1.8 µM; IC50 (Serine protease 1 [9]): 12 µM

**Q.** Which IC50 (Cathepsin B [6]) does the source give for CC(=O)N[C@@H](Cc1ccc(O)cc1)C(=O)N[C@@H](CC(C)C)C(=O)N[C@H](C=O)CCCN=C(N)N (Ac-Tyr-Leu-Arg-aldehyde) here?
**A.** 22 µM

**Q.** What about the IC50 (Plasma kallikrein [2]) of the same compound?
**A.** 26 µM

**Q.** And the IC50 (Plasminogen [3])?
**A.** 78 µM

**Q.** And the IC50 (Prothrombin [4])?
**A.** 35 µM

**Q.** And the IC50 (Serine protease 1 [5])?
**A.** Not Active

**Q.** For CC(=O)N[C@H](C(=O)N[C@@H](CC(C)C)C(=O)N[C@H](C=O)CCCN=C(N)N)C(C)C (Ac-Val-Leu-Arg-aldehyde), which IC50 (Cathepsin B [6]) is on record?
**A.** 100 µM

**Q.** And the IC50 (Plasma kallikrein [2])?
**A.** 19 µM

**Q.** What about the IC50 (Plasminogen [3]) of the same compound?
**A.** 65 µM

**Q.** And the IC50 (Prothrombin [4])?
**A.** 170 µM

**Q.** What about the IC50 (Serine protease 1 [9]) of the same compound?
**A.** 130 µM

**Q.** For CC(=O)N[C@H](C(=O)N[C@@H](CC(C)C)C(=O)N[C@H](C=O)CCCCN)C(C)C (Ac-Val-Leu-Lys-aldehyde), which IC50 (Cathepsin B [6]) is on record?
**A.** 28 µM

**Q.** And the IC50 (Plasminogen [10])?
**A.** Not Active

**Q.** What about the IC50 (Prothrombin [7]) of the same compound?
**A.** Not Active

**Q.** And the IC50 (Plasma kallikrein [8])?
**A.** Not Active

**Q.** And the IC50 (Serine protease 1 [5])?
**A.** Not Active

**Q.** CC(=O)N[C@@H](CC(C)C)C(=O)N[C@@H](CC(C)C)C(=O)N[C@H](C=O)CCCNC(=N)N [LEUPEPTIN] was tested. Which IC50 (Cathepsin B [6]) did it give?
**A.** 0.31 µM

**Q.** What about the IC50 (Plasma kallikrein [2]) of the same compound?
**A.** 40 µM

**Q.** And the IC50 (Plasminogen [3])?
**A.** 3.7 µM

**Q.** What about the IC50 (Prothrombin [4]) of the same compound?
**A.** 12 µM

**Q.** What about the IC50 (Serine protease 1 [9]) of the same compound?
**A.** 8.1 µM
